The source of these data is ChEMBL document CHEMBL1138557, “Synthesis and anticonvulsant activity of some substituted 1,2,4-thiadiazoles” (Eur J Med Chem, 2009).

For data set [1], the system named is Mus musculus. The data set can be described thus: Anticonvulsant activity in ip dosed albino CF1 mouse assessed as minimum drug concentration required for inhibition of maximal electroshock-induced seizure in half or more of mouse after 0.5 hrs by MES test. The data set is classed as functional. The gist of the method:
(§1)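 Male CF-1 albino mice (18-25 g), groups of 4. Compound suspended in 0.5% methyl cellulose-water or PEG, given i.p. at 30, 100 and 300 mg/kg. Seizures induced by maximal electroshock (MES) or subcutaneous pentylenetetrazole (scPTZ), tested 0.5 and 4 h after dosing.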
In general terms: The maximal electroshock test induces tonic seizures with an electrical stimulus.

For data set [2], the system named is Mus musculus. The data set is described as follows: Anticonvulsant activity in albino CF1 mouse assessed as inhibition of pentylenetetrazole-induced seizures in half or more of mouse at 300 mg/kg, ip after 4 hrs by scPTZ test. The data set is classed as functional, organism-based. Further details: dose 300 mg/kg. The gist of the method:
as §1

Data set [3] relates to Mus musculus. The data set can be described thus: Neurotoxicity in ip dosed albino CF1 mouse assessed as minimum drug concentration required for motor impairment in half or more of mouse after 0.5 hrs by rotarod test. The data set is classed as toxicity, organism-based. The settings on record: in vivo. The method, boiled down:
(§2)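 Motor impairment was tested on a rotorod in mice trained to stay on a rod of 3.2 cm diameter turning at 10 rev/min. Compound given i.p. at 30, 100 or 300 mg/kg, groups of 4, read at 0.5 and 4 h. Neurotoxicity was scored as failure to keep balance for at least 1 min in each of three trials. Value is the minimum dose affecting half or more of the animals.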

In data set [4] the test system is Mus musculus. The data set is described as follows: Neurotoxicity in ip dosed albino CF1 mouse assessed as minimum drug concentration required for motor impairment in half or more of mouse after 4 hrs by rotarod test. The class given is toxicity, organism-based. As to conditions: in vivo. The method, boiled down:
as §2
A general note: In the rotarod test animals must keep their balance on a rotating rod.

Data set [5] relates to Mus musculus. The data set is described as follows: Anticonvulsant activity in albino CF1 mouse assessed as inhibition of pentylenetetrazole-induced seizures in half or more of mouse at 300 mg/kg, ip after 0.5 hrs by scPTZ test. The data set is classed as functional, organism-based. On the set-up: dose 300 mg/kg. The gist of the method:
as §1

The subject of data set [6] is Mus musculus. The data set can be described thus: Anticonvulsant activity in ip dosed albino CF1 mouse assessed as minimum drug concentration required for inhibition of maximal electroshock-induced seizure in half or more of mouse after 4 hrs by MES test. The class given is functional. The method, boiled down: as §1
Data set [7] deals with Mus musculus. The data set can be described thus: Anticonvulsant activity in albino CF1 mouse assessed as minimum inhibition of maximal electroshock-induced seizure in half or more of mouse at 300 mg/kg, ip after 4 hrs by MES test. The class given is functional, organism-based. On the set-up: dose 300 mg/kg. The method, boiled down:
as §1

For data set [8], the system named is Mus musculus. The data set is described as follows: Neurotoxicity in albino CF1 mouse assessed as motor impairment at 300 mg/kg, ip after 4 hrs by rotarod test. The data set is classed as toxicity, organism-based. On the set-up: dose 300 mg/kg, route intraperitoneal. As to conditions: in vivo. The method, boiled down: as §2
Data set [9] concerns Mus musculus. The data set can be described thus: Anticonvulsant activity in ip dosed albino CF1 mouse assessed as minimum drug concentration required for inhibition of pentylenetetrazole-induced seizures in half or more of mouse after 0.5 hrs by scPTZ test. The data set is classed as functional. The gist of the method: as §1
The subject of data set [10] is Rattus norvegicus. The data set is described as follows: Sedative-hypnotic activity in phenobarbitone-activated albino Sprague-Dawley rat assessed as increase in sleeping time at 100 mg/kg pretreated for 30 mins before phenobarbitone sodium challenge relative to control. The data set is classed as functional. The method, boiled down: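 Compound dissolved in PEG and given at 100 mg/kg to groups of six animals. Phenobarbitone sodium was injected 30 min later. Sleep duration was recorded in minutes (mean ± SEM) and expressed as % increase over a phenobarbitone-only control.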

Data set [11] concerns Mus musculus. The data set can be described thus: Anticonvulsant activity in albino CF1 mouse assessed as minimum inhibition of maximal electroshock-induced seizure in half or more of mouse at 300 mg/kg, ip after 0.5 hrs by MES test. Further details: dose 300 mg/kg. The data set is classed as functional, organism-based. The gist of the method:
as §1

The test system of data set [12] is Mus musculus. The data set can be described thus: Neurotoxicity in albino CF1 mouse assessed as motor impairment at 300 mg/kg, ip after 0.5 hrs by rotarod test. As to conditions: in vivo. On the set-up: dose 300 mg/kg, route intraperitoneal. The class given is toxicity, organism-based. The method, boiled down:
as §2

Calls of active or inactive are those of the source. The rule behind the calls is not given here.

`O=C1NC(=O)C(c2ccccc2)(c2ccccc2)N1` [PHENYTOIN]: the Activity in data set [1] was 30 mg/kg; in data set [3], 100 mg/kg; in data set [4] it was 100 mg/kg; in data set [6], 100 mg/kg. The result in data set [2] and in data set [5] was inactive.
As to `O=c1snc(Nc2ccccn2)n1-c1ccccn1`, the result in data set [7], in data set [2] and in data set [5] was inactive. Moreover, the values for the Activity in [1], in data set [3] and in [8] were 300 mg/kg, 100 mg/kg and “Non-toxic”, respectively.
Regarding `NC(=O)N1c2ccccc2C=Cc2ccccc21` [CARBAMAZEPINE], the outcome in data set [7] and in data set [2] was inactive. Also, the Activity in data set [1] worked out at 30 mg/kg; in data set [3], 100 mg/kg; in [9] it was 100 mg/kg; in [4], 300 mg/kg.
For `c1cncc(Nc2nsc(Nc3cccnc3)n2)c1`, the outcome in [7], in data set [2] and in data set [5] was inactive. Besides, the Activity was 300 mg/kg in data set [1], 100 mg/kg in [3] and “Non-toxic” in data set [8].
For the molecule `CCOc1ccc(Nc2nsc(Nc3ccc(OCC)cc3)n2)cc1`, the Activity in [1] is 100 mg/kg; in data set [3], 300 mg/kg; in data set [10], 36.7%; in data set [4], 300 mg/kg; in [6] it was 300 mg/kg. Besides, the outcome in data set [2] and in [5] was inactive.
`c1ccc(Nc2nsc(Nc3ccccn3)n2)nc1`: the result in data set [7], in data set [2] and in [5] was inactive. Also, the Activity in data set [1] was 300 mg/kg; in [3] it was 100 mg/kg; in data set [8] it was “Non-toxic”.
Take `CCOc1ccc(Nc2nsc(=O)n2-c2ccc(OCC)cc2)cc1`: the Activity in [1] amounted to 100 mg/kg; in [3], 300 mg/kg; in [9], 300 mg/kg; in [10], 67.1%; in data set [4], 300 mg/kg; in data set [6], 300 mg/kg. Moreover, the result in data set [2] was inactive.
In the case of `O=c1snc(Nc2ccc(F)cc2)n1-c1ccc(F)cc1`, the outcome in data set [7], in data set [2] and in [5] was inactive. For the same molecule, the Activity in [1] is 100 mg/kg; in data set [3], 300 mg/kg; in data set [10], 17.7%; in data set [8], “Non-toxic”.
As for `Fc1ccc(Nc2nsc(Nc3ccc(F)cc3)n2)cc1`, the Activity is 100 mg/kg in data set [1], 100 mg/kg in [3], “Non-toxic” in data set [8] and 300 mg/kg in data set [6]. Further, the result in [2] and in data set [5] was inactive.
On to `c1cnc(Nc2nsc(Nc3ncccn3)n2)nc1`, for which the result in data set [11], in data set [7], in [2] and in data set [5] was inactive. For the same molecule, the Activity in [3] is 300 mg/kg; in data set [10] it was 59.5%; in [8], “Non-toxic”.
Take `O=c1snc(Nc2cccnc2)n1-c1cccnc1`: the result in [7], in data set [2] and in [5] was inactive. The Activity in data set [1] is 300 mg/kg; in data set [3] it was 100 mg/kg; in [8], “Non-toxic”.
On to `c1ccc2c(Nc3nsc(Nc4cccc5ccccc45)n3)cccc2c1`, for which the Activity was 100 mg/kg in data set [1]; 300 mg/kg in data set [3]; 22.7% in [10]; “Non-toxic” in [8]; 300 mg/kg in [6]. Also, the result in data set [2] and in data set [5] was inactive.
For the molecule `O=c1snc(Nc2cccc3ccccc23)n1-c1cccc2ccccc12`, the Activity in data set [1] was 100 mg/kg; in data set [3] it was 300 mg/kg; in data set [10], 16.4%; in data set [8] it was “Non-toxic”; in data set [6], 300 mg/kg. The result in data set [2] and in [5] was inactive.
For the molecule `O=c1snc(Nc2ncccn2)n1-c1ncccn1`, the result in data set [7], in [2] and in data set [5] was inactive. The Activity in [1] is 300 mg/kg; in data set [12], “Non-toxic”; in data set [8], “Non-toxic”.
With `c1cc(Nc2nsc(Nc3ccncc3)n2)ccn1`, the result in data set [7], in data set [2] and in data set [5] was inactive. Moreover, the results for the Activity in data set [1], in data set [3] and in data set [8] were 300 mg/kg, 100 mg/kg and “Non-toxic”, respectively.
Consider `O=c1snc(Nc2ccncc2)n1-c1ccncc1`, for which the outcome in [7], in data set [2] and in [5] was inactive. Further, the Activity was 300 mg/kg in data set [1], 100 mg/kg in [3] and “Non-toxic” in data set [8].
